We go through 4 compounds from ChEMBL document CHEMBL4118256, “Second Generation of Mannich Base-Type Derivatives with in Vivo Activity against Trypanosoma cruzi” (J Med Chem, 2018).

Series [1] relates to Trypanosoma cruzi. Description: Trypanocidal activity against Trypanosoma cruzi MHOM/Pe/2011/Arequipa DTU 5 trypamastigotes derived from infected Balb/c albino mouse after 24 hrs by resazurin dye based assay. Format: functional, organism-based. The settings on record: MHOM/Pe/2011/Arequipa DTU 5, 24 h. The gist of the method: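 Bloodstream trypomastigotes taken from mice at peak parasitaemia were seeded at 2×10^6 mL^-1 in RPMI with 10% FBS. Compounds were added at 50–0.2 µM and incubated 24 h at 37 °C, 5% CO2, then with resazurin for 4 h. SDS was added and absorbance read at 570/600 nm. IC50 was fitted; triplicate, four separate determinations.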

Series [2] has as its system Trypanosoma cruzi. Description: Trypanocidal activity against Trypanosoma cruzi IRHOD/CO/2008/SN3 DTU 1 amastigotes infected in African green monkey Vero cells after 72 hrs by Giemsa-staining based microscopic assay. Format: functional, organism-based. The settings on record: IRHOD/CO/2008/SN3 DTU 1, Vero. The gist of the method: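 Vero cells were seeded at 1×10^4/well on coverslips. After 24 h they were infected with culture-derived trypomastigotes (MOI 1:10, 24 h), then washed. Compounds were added at 100–0.2 µM (DMSO 0.01% v/v) for 72 h at 37 °C, 5% CO2. Slides were methanol-fixed and Giemsa-stained; amastigotes and infected cells were counted over 500 host cells. IC50 was derived by curve fitting; triplicate wells, four separate determinations.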

Series [3] in a line: Selectivity index, ratio of IC50 for African green monkey Vero cells to IC50 for Trypanosoma cruzi MHOM/Pe/2011/Arequipa DTU 5 amastigotes infected in African green monkey Vero cells. Format: toxicity. Conditions: read-out: Ratio IC50. The gist of the method:
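SI is Vero IC50 divided by the IC50 for the stated parasite form. For Vero cytotoxicity, cells were seeded at 1.25×10^4 mL^-1 with compounds at 1000–1 µM, incubated 48 h, then given resazurin for a further 24 h (72 h total), with absorbance read at 570/600 nm. Triplicate, four determinations.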

Series [4] deals with Mus musculus. In words: Nephrotoxicity in Balb/c mouse infected with Trypanosoma cruzi MHOM/Pe/2011/Arequipa DTU 5 trypamastigotes assessed as change in urea level in serum at […], po once daily for 5 consecutive days starting from day 10 post infection measured on day 127 post infection by biochemical analysis relative to control. Format: toxicity, organism-based. Conditions: in vivo.

Series [5] relates to Mus musculus. In words: Nephrotoxicity in Balb/c mouse infected with Trypanosoma cruzi MHOM/Pe/2011/Arequipa DTU 5 trypamastigotes assessed as decrease in urea level in serum at […], po once daily for 5 consecutive days starting from day 75 post infection measured on day 81 post infection by biochemical analysis relative to control. The settings on record: in vivo. Further details: scale not given: the % may be the effect or the level left. Format: toxicity, organism-based.

The subject of series [6] is Mus musculus. In words: Nephrotoxicity in Balb/c mouse infected with Trypanosoma cruzi MHOM/Pe/2011/Arequipa DTU 5 trypamastigotes assessed as decrease in uric acid level in serum at […], po once daily for 5 consecutive days starting from day 75 post infection measured on day 81 post infection by biochemical analysis relative to control. It is filed as toxicity, organism-based. Further details: scale not given: the % may be the effect or the level left. Conditions: in vivo.

Series [7] relates to Mus musculus. In words: Cardiotoxicity in Balb/c mouse infected with Trypanosoma cruzi MHOM/Pe/2011/Arequipa DTU 5 trypamastigotes assessed as change in serum LDH level at 100 mg/kg, po once daily for 5 consecutive days starting from day 10 post infection measured on day 16 post infection by biochemical analysis relative to control. It is filed as toxicity, organism-based. The settings on record: in vivo.

Series [8] has as its system Trypanosoma cruzi. In words: Antitrypanosomal activity against Trypanosoma cruzi MHOM/Pe/2011/Arequipa DTU 5 epimastigotes assessed as effect on parasite glycolytic pathway by measuring L-alanine excretion at IC25 after 72 hrs by 1H NMR method. It is filed as functional, organism-based. Put shortly: (§1)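 Arequipa epimastigotes exposed at IC25 for 72 h alongside an untreated control. Excreted catabolites were analysed by 1H NMR, and each peak is reported as % variation versus the control. Three separate determinations.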

Series [9] deals with Trypanosoma cruzi. Description: Antitrypanosomal activity against Trypanosoma cruzi MHOM/Pe/2011/Arequipa DTU 5 epimastigotes assessed as effect on parasite glycolytic pathway by measuring D-lactate excretion at IC25 after 72 hrs by 1H NMR method. It is filed as functional, organism-based. Put shortly:
as §1

For series [10], the system named is Trypanosoma cruzi. In words: Antitrypanosomal activity against Trypanosoma cruzi MHOM/Pe/2011/Arequipa DTU 5 epimastigotes assessed as reduction in mitochondrial membrane potential at IC25 after 72 hrs by Rho123 staining based flow cytometry relative to control. Also on record: scale not given: the % may be the effect or the level left. It is filed as functional. Put shortly:
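Arequipa epimastigotes were exposed at IC25 for 72 h, then labelled with Rhodamine 123 and analysed by flow cytometry. Result is % alteration in mitochondrial membrane potential versus untreated control.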
(A flow cytometer gives signals particle by particle.)

Series [11] has as its system Mus musculus. Description: Nephrotoxicity in Balb/c mouse infected with Trypanosoma cruzi MHOM/Pe/2011/Arequipa DTU 5 trypamastigotes assessed as change in uric acid level in serum at […], po once daily for 5 consecutive days starting from day 75 post infection measured on day 127 post infection by biochemical analysis relative to control. Format: toxicity, organism-based. Conditions: in vivo.

Series [12] concerns Mus musculus. In words: Hepatotoxicity in Balb/c mouse infected with Trypanosoma cruzi MHOM/Pe/2011/Arequipa DTU 5 trypamastigotes assessed as decrease in ratio of serum AST to GOT level at […], po once daily for 5 consecutive days starting from day 10 post infection measured on day 127 post infection by biochemical analysis relative to control. Format: toxicity, organism-based. Also on record: scale not given: the % may be the effect or the level left. The settings on record: in vivo.

Series [13] deals with Mus musculus. Description: Hepatotoxicity in Balb/c mouse infected with Trypanosoma cruzi MHOM/Pe/2011/Arequipa DTU 5 trypamastigotes assessed as decrease in ratio of serum AST to GOT level at […], po once daily for 5 consecutive days starting from day 75 post infection measured on day 81 post infection by biochemical analysis relative to control. The settings on record: in vivo. Format: toxicity, organism-based. Also on record: scale not given: the % may be the effect or the level left.

Series [14] deals with Mus musculus. Description: Hepatotoxicity in Balb/c mouse infected with Trypanosoma cruzi MHOM/Pe/2011/Arequipa DTU 5 trypamastigotes assessed as decrease in ratio of serum AST to GOT level at […], po once daily for 5 consecutive days starting from day 75 post infection measured on day 127 post infection by biochemical analysis relative to control. Format: toxicity, organism-based. Further details: scale not given: the % may be the effect or the level left. Conditions: in vivo.

Series [15] concerns Mus musculus. In words: Hepatotoxicity in Balb/c mouse infected with Trypanosoma cruzi MHOM/Pe/2011/Arequipa DTU 5 trypamastigotes assessed as decrease in ratio of serum ALT to GPT level at […], po once daily for 5 consecutive days starting from day 10 post infection measured on day 16 post infection by biochemical analysis relative to control. Conditions: in vivo. It is filed as toxicity, organism-based. Further details: scale not given: the % may be the effect or the level left.

Series [16] has as its system Mus musculus. In words: Hepatotoxicity in Balb/c mouse infected with Trypanosoma cruzi MHOM/Pe/2011/Arequipa DTU 5 trypamastigotes assessed as decrease in ratio of serum ALT to GPT level at […], po once daily for 5 consecutive days starting from day 75 post infection measured on day 81 post infection by biochemical analysis relative to control. Format: toxicity, organism-based. Also on record: scale not given: the % may be the effect or the level left. The settings on record: in vivo.

Series [17] deals with Mus musculus. In words: Hepatotoxicity in Balb/c mouse infected with Trypanosoma cruzi MHOM/Pe/2011/Arequipa DTU 5 trypamastigotes assessed as decrease in ratio of serum ALT to GPT level at […], po once daily for 5 consecutive days starting from day 75 post infection measured on day 127 post infection by biochemical analysis relative to control. Format: toxicity, organism-based. Further details: scale not given: the % may be the effect or the level left. Conditions: in vivo.

Series [18] deals with Mus musculus. Description: Hepatotoxicity in Balb/c mouse infected with Trypanosoma cruzi MHOM/Pe/2011/Arequipa DTU 5 trypamastigotes assessed as decrease in total bilirubin level at […], po once daily for 5 consecutive days starting from day 10 post infection measured on day 16 post infection by biochemical analysis relative to control. It is filed as toxicity, organism-based. Conditions: in vivo. Further details: scale not given: the % may be the effect or the level left.

Series [19] concerns Mus musculus. Description: Hepatotoxicity in Balb/c mouse infected with Trypanosoma cruzi MHOM/Pe/2011/Arequipa DTU 5 trypamastigotes assessed as decrease in total bilirubin level at […], po once daily for 5 consecutive days starting from day 75 post infection measured on day 81 post infection by biochemical analysis relative to control. Also on record: scale not given: the % may be the effect or the level left. Format: toxicity, organism-based. Conditions: in vivo.

pIC50: −log10 of the molar value. Active and inactive are the calls of the source. The calls are words filed in the database; no cut-off is given here.

Turning to `COc1ccc(C(=O)CCN2CCN(c3ccc([N+](=O)[O-])cc3)CC2)cc1`, the negative-log IC50 (pIC50) in the series on Trypanosoma cruzi [1] was 4.93; with Trypanosoma cruzi [2], 4.52. The selectivity ratio in [3] was 20. In addition, the Activity in the series with Mus musculus [4] was less than 10%; in the series on Mus musculus [5], “<= 10%”; in the series with Mus musculus [6] it was “<= 30%”; with Mus musculus [7], less than 10%; with Trypanosoma cruzi [10], 76.3%. Also, the outcome in the series on Trypanosoma cruzi [8] and in the series on Trypanosoma cruzi [9] was inactive.
On to `COc1ccc(C(=O)CCN2CCN(c3ccc(F)cc3)CC2)cc1`, for which the figures for the pIC50 with Trypanosoma cruzi [1] and in the series on Trypanosoma cruzi [2] were 5.96 and 5.51, respectively. Moreover, the selectivity ratio in [3] was 88.7. In addition, the Activity in the series on Mus musculus [11] is reported as less than 10%; in the series with Mus musculus [7], less than 10%; in the series on Mus musculus [12] it was “<= 10%”; in the series with Mus musculus [13], “<= 10%”; in the series with Mus musculus [14], “<= 20%”; in the series on Mus musculus [15] it was “<= 30%”. Also, the Activity result was “<= 30%” in the series with Mus musculus [16]; “<= 10%” in the series on Mus musculus [17]; “<= 10%” with Mus musculus [18]; “<= 10%” in the series on Mus musculus [19]; 25.6% in the series with Trypanosoma cruzi [10].
Consider `COc1ccc(C(=O)CCN2CCN(c3ccc(Cl)cc3)CC2)cc1`, for which the results for the pIC50 in the series with Trypanosoma cruzi [1] and with Trypanosoma cruzi [2] were 5.47 and 5.24, respectively. The selectivity ratio in series [3] was determined as 82.4. Moreover, the Activity in the series on Mus musculus [4] is reported as less than 10%; in the series with Mus musculus [5], “<= 30%”; in the series with Mus musculus [6], “<= 30%”; in the series on Mus musculus [11], less than 10%; in the series with Mus musculus [12], “<= 10%”; in the series on Mus musculus [13], “<= 20%”. For the same compound, the Activity entry with Mus musculus [14] was “<= 20%”; with Mus musculus [15] it was “<= 20%”; in the series with Mus musculus [16] it was “<= 30%”; in the series with Mus musculus [17], “<= 10%”; in the series on Mus musculus [18], “<= 10%”; in the series on Mus musculus [19], “<= 20%”. Further, in the series on Trypanosoma cruzi [10], the Activity is on record as 27.4%. The outcome in the series with Trypanosoma cruzi [8] and with Trypanosoma cruzi [9] was inactive.
The compound `O=C(Cn1ccnc1[N+](=O)[O-])NCc1ccccc1` [BENZNIDAZOLE] showed a negative-log IC50 (pIC50) in the series on Trypanosoma cruzi [1] of 4.91. In addition, the Activity in the series on Trypanosoma cruzi [10] worked out at 35.4%.

By pIC50 is commonly meant −log10 of the IC50, conventionally taken in molar units.
